Test results taken from article PMC12257578 (Drug Development Research, 2025).
Where two headings read alike, the source gives them in different places.

Legend:
[1] = test system: T. congolense strain IL3000; assay: Antitrypanosomal Cell-TiterGlo assay, T. congolense; format: cell-based, Trypanosoma congolense; details: read-out: Antitrypomastigote activity IC50 ± SD
[2] = test system: Madin‐Darby bovine kidney (MDBK) cell line; assay: Animal cytotoxicity, CCK-8 assay in MDBK cells; format: cell-based; details: read-out: Cytotoxicity CC50 ± SD MDBK, 72 h
In short: (§1)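 MDBK bovine kidney cells at 10 000 cells/mL were exposed to two-fold serial dilutions of test compound for 72 h at 37°C, 5% CO2, humidified. CCK-8 reagent was then added, followed by a further 4 h incubation. Absorbance was read and CC50 derived, reported as mean ± SD of three biological replicates.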

[3] = test system: T. brucei gambiense strain IL1922; assay: Antitrypanosomal Cell-TiterGlo assay, T.b. gambiense; format: cell-based, Trypanosoma brucei gambiense; details: read-out: Antitrypomastigote activity IC50 ± SD; Tbg IL1922, 72 h
[4] = test system: T. equiperdum strain IVM‐t1; assay: Antitrypanosomal Cell-TiterGlo assay, T. equiperdum; format: cell-based, Trypanosoma equiperdum; details: read-out: Antitrypomastigote activity IC50 ± SD
[5] = test system: Trypanosoma brucei brucei GUTat3.1; assay: Antitrypanosomal Cell-TiterGlo assay, T.b. brucei; format: cell-based; details: read-out: Antitrypomastigote activity IC50 ± SD
In short: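 Blood-stage T. b. brucei GUTat3.1 at 2500 cells/mL was first screened at 0.25 and 25 µg/mL. […] Plates ran 72 h, then CellTiter-Glo was added, shaken 2 min and held 10 min at room temperature for lysis. IC50 came from bioluminescence, mean ± SD of three biological replicates.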

[6] = test system: human colorectal adenocarcinoma (CaCO2) cells; details: ref Tshiluka et al. [2023]; Tshiluka et al. [2025]; cited from earlier work
[7] = test system: L. major strain NIH S promastigotes; assay: Antipromastigote resazurin assay, L. major; format: cell-based; details: Leishmania major, read-out: Antipromastigote activity IC50
[8] = Animal cytotoxicity, CCK-8 assay in MDBK cells; format: cell-based, bovine; details: bovine
In short: as §1

[9] = test system: Leishmania donovani strain 9515 promastigotes; assay: Antipromastigote resazurin assay, L. donovani; format: cell-based; details: read-out: Antipromastigote activity IC50
In short: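 L. donovani strain 9515 (MHOM/IN/95/9515) promastigotes were kept at 26°C in supplemented M199 with 10% FBS, pH 7.3–7.4. Log-phase cells were seeded at 1.25 × 10^6 cells/mL with seven two-fold dilutions of test compound. […] After 48 h at 26°C, 0.01% resazurin in PBS was added for 24 h in the dark. IC50 came from absorbance.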

[10] = test system: L. major strain NIH S intramacrophage amastigotes; assay: Intramacrophage antileishmanial assay; format: cell-based; details: Leishmania major
[11] = test system: Leishmania donovani strain 9515 intramacrophage amastigotes; assay: Intramacrophage antileishmanial assay; format: cell-based
[12] = General cytotoxicity, resazurin assay in Vero cells; format: cell-based; details: African green monkey
In short: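 Vero cells at 60,000 cells/mL were pre-incubated 24 h, then treated with a two-fold dilution series starting from 100 μM test compound for 72 h. […] Emetine served as control.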

[13] = 24 h, read-out: Static anti‐amastigote activity IC50
[14] = 72 h, read-out: Cidal anti‐amastigote activity IC50

Structure (SMILES): N=C(N)c1ccc(N=NNc2ccc(C(=N)N)cc2)cc1 [Diminazene aceturate, diminazene aceturate]
- IC50 ([1]; Tc IL3000, 72 h): 90 nM
- CC50 [2]: > 355000 nM
- IC50 [3]: 11 nM
- IC50 ([4]; Teq IVM‐t1, 72 h): 22 ± 2 nM
- IC50 ([5]; Tbb GuTat3.1, 72 h): 68 nM

Structure (SMILES): CCC[C@H](NC(=O)CN1C(=O)SC(=Cc2ccc3c(c2)OCO3)C1=O)C(=O)OCC [Compound 8, Ethyl {2-[5-(benzo[d] [1,3]dioxol-5-ylmethylene)-2,4-dioxothiazolidin-3-yl]acetyl}norvalinate]
- Toxicity on CaCO2 (Caco‐2) cells in words [6]: reduced cell viability
- IC50 [7]: > 100000 nM
- IC50 ([1]; Trypanosoma congolense, 72 h): > 58000 nM
- CC50 at 72 h [8]: 97100 ± 9300 nM
- IC50 [9]: 85860 ± 390 nM
- IC50 ([4]; Trypanosoma equiperdum, 72 h): > 58000 nM
- IC50 [10, 13]: > 10000 nM
- IC50 [10, 14]: > 10000 nM
- IC50 ([5]; Trypanosoma brucei, 72 h): > 58000 nM
- IC50 [11, 13]: > 10000 nM
- IC50 [11, 14]: > 10000 nM

Structure (SMILES): CC[C@H]1CN2CCc3cc(OC)c(OC)cc3[C@@H]2C[C@@H]1C[C@H]1NCCc2cc(OC)c(OC)cc21 [Em, Emetine]
- CC50 at 72 h [12]: 80 ± 9 nM

Structure (SMILES): Cc1ccc(C(=O)Nc2ccc(S(=O)(=O)O)c3cc(S(=O)(=O)O)cc(S(=O)(=O)O)c23)cc1NC(=O)c1cccc(NC(=O)Nc2cccc(C(=O)Nc3cc(C(=O)Nc4ccc(S(=O)(=O)O)c5cc(S(=O)(=O)O)cc(S(=O)(=O)O)c45)ccc3C)c2)c1 [Suramin, suramin]
- CC50 at 72 h [8]: > 70000 nM
- IC50 ([5]; Trypanosoma brucei, 72 h): 70 ± 20 nM

Structure (SMILES): C[C@@H]1[C@H](O)[C@@H](C)/C=C/C=C/C=C/C=C/C=C/C=C/C=C/[C@H](O[C@@H]2O[C@H](C)[C@@H](O)[C@H](N)[C@@H]2O)C[C@@H]2O[C@](O)(C[C@@H](O)C[C@@H](O)[C@H](O)CC[C@@H](O)C[C@@H](O)CC(=O)O[C@H]1C)C[C@H](O)[C@H]2C(=O)O [AMB, Amphotericin B]
- IC50 [9]: 20 ± 9 nM
- IC50 [11, 13]: 50 nM
